Data as given in ChEMBL document CHEMBL2086367, “Novel oxysterols activate the Hedgehog pathway and induce osteogenesis” (Bioorg Med Chem Lett, 2012).
Activity calls are given as the source filed them. The rule behind the calls is not given here.

How the values were obtained:
Sonic hedgehog protein = Sonic hedgehog protein (Mus musculus, UniProt Q62226); assay: Activation of SHh in mouse Light2 cells assessed as induction of Gli-mediated luciferase activity after 24 hrs by reporter gene assay; format: cell-based
Sequence of Sonic hedgehog protein (Q62226 25-198 limits assumed): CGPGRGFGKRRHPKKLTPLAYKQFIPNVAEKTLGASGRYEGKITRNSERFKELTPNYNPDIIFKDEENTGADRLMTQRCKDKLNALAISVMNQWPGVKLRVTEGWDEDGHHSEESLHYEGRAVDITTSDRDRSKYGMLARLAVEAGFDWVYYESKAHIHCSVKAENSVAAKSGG
Procedure, shortened: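 SHHLight2 cells (8×Gli response elements driving firefly luciferase; constitutive Renilla) seeded at 10,000 cells/well in DMEM/10% FCS. After 24 h, compound added in DMEM/0.5% FCS, triplicate wells. Firefly and Renilla luciferase read 24 h later; firefly divided by Renilla per well, expressed relative to DMSO-treated cells.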

[1] = Half life in human liver microsomes incubated up to 120 mins at pH 7.4; format: ADME, Microsome
C3H 10T1/2 = assay: Osteogenetic activity in mouse C3H10T1/2 cells assessed as increase in osteocalcin expression at 3.3 uM after 10 days by RT-PCR analysis relative to control; format: functional
[2] = Metabolic stability in human liver microsomes assessed as compound remaining after 1 hr; format: ADME, Microsome; details: read-out: Stability
[3] = Half life in human liver microsomes incubated up to 60 mins; format: ADME, Microsome
Procedure, shortened: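 Pooled human liver microsomes with NADPH; sampling at 0, 15, 30, 45 and 60 min to derive intrinsic clearance half-life.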

Rattus norvegicus [4] = assay: Osteogenetic activity in Sprague-Dawley rat assessed as increase in mechanical stability of the vertebral segments at 4 mg/kg measured after 8 weeks by manual palpation; format: functional, organism-based; parameters: dose 4 mg/kg
Procedure, shortened: (§1)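 Sprague Dawley rats; compound in DMSO at 50 mg/mL, 40 µL loaded onto collagen sponge, held 1–2 h at room temperature, implanted bilaterally between L4 and L5 after decorticating transverse processes; 4 mg/kg. After 8 weeks, segment stability scored by manual palpation (n = 10/group, Kruskal-Wallis); formalin-fixed tissue scanned by microCT at 18 µm resolution for callus bone volume.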

Rattus norvegicus [5] = assay: Osteogenetic activity in Sprague-Dawley rat assessed as increase in bone volume in callus at 4 mg/kg measured after 8 weeks by MicroCT analysis; format: functional, organism-based; parameters: dose 4 mg/kg; procedure, shortened: as §1

EC50 (Sonic hedgehog protein) | remaining at 1 h [2] | SMILES | fold change (FC) (C3H 10T1/2) | further results
1000 nM |  | [2H][C@@H](CC(C)C)[C@H]([2H])[C@](C)(O)[C@H]1CC[C@H]2[C@@H]3C[C@H](O)[C@H]4C[C@@H](O)CC[C@]4(C)[C@H]3CC[C@]12C |  | half-life [1]: > 120 min
800 nM | 100% | [2H]C([2H])(CC(C)C)C([2H])([2H])[C@](C)(O)[C@H]1CC[C@H]2[C@@H]3C[C@H](O)[C@H]4C[C@@H](O)CC[C@]4(C)[C@H]3CC[C@@]21C | 17 | half-life [1]: > 120 min
6600 nM |  | CCCCC[C@](C)(O)[C@H]1CC[C@H]2[C@@H]3C[C@H](O)[C@H]4C[C@@H](O)CC[C@]4(C)[C@H]3CC[C@@]21C | 4 | 
800 nM | 3% | CC(C)CCC[C@](C)(O)[C@H]1CC[C@H]2[C@@H]3C[C@H](O)[C@H]4C[C@@H](O)CC[C@]4(C)[C@H]3CC[C@@]21C | 15 | half-life [3]: 4 min; Activity (Rattus norvegicus [4]): inactive; Activity (Rattus norvegicus [4]; tested as the 2H-labelled form): inactive; Activity (Rattus norvegicus [5]): Active; Activity (Rattus norvegicus [5]; tested as the 2H-labelled form): Active
3100 nM | 35% | COCCCC[C@](C)(O)[C@H]1CC[C@H]2[C@@H]3C[C@H](O)[C@H]4C[C@@H](O)CC[C@]4(C)[C@H]3CC[C@@]21C | 3 | 
500 nM |  | CCCCCCC[C@](C)(O)[C@H]1CC[C@H]2[C@@H]3C[C@H](O)[C@H]4C[C@@H](O)CC[C@]4(C)[C@H]3CC[C@@]21C | 17 | 
2900 nM | 9% | CCCCCC[C@@](O)(CC)[C@H]1CC[C@H]2[C@@H]3C[C@H](O)[C@H]4C[C@@H](O)CC[C@]4(C)[C@H]3CC[C@]12C |  | 
> 10000 nM |  | CC(C)CCC[C@@](C)(O)[C@H]1CC[C@H]2[C@@H]3C[C@H](O)[C@H]4C[C@@H](O)CC[C@]4(C)[C@H]3CC[C@@]21C |  | 
1100 nM |  | [2H][C@H](CC(C)C)[C@@H]([2H])[C@](C)(O)[C@H]1CC[C@H]2[C@@H]3C[C@H](O)[C@H]4C[C@@H](O)CC[C@]4(C)[C@H]3CC[C@]12C |  | half-life [3]: 5 min
> 5000 nM |  | C[C@]12CC[C@H](O)C[C@@H]1[C@@H](O)C[C@@H]1[C@@H]2CC[C@@]2(C)[C@H]1CC[C@@H]2[C@@](C)(O)CCCc1ccncc1 | 2 | 
1200 nM |  | C[C@]12CC[C@H](O)C[C@@H]1[C@@H](O)C[C@@H]1[C@@H]2CC[C@@]2(C)[C@H]1CC[C@@H]2[C@@](C)(O)CCCc1cccnc1 |  | 
> 10000 nM | 69% | CCCCCC[C@@](O)(c1ccccc1)[C@H]1CC[C@H]2[C@@H]3C[C@H](O)[C@H]4C[C@@H](O)CC[C@]4(C)[C@H]3CC[C@@]21C |  | 

SMILES | EC50 (Sonic hedgehog protein) | remaining at 1 h [2] | fold change (FC) (C3H 10T1/2) | further results
CCCCCC[C@](C)(O)[C@H]1CC[C@H]2[C@@H]3C[C@H](O)[C@H]4C[C@@H](O)CC[C@]4(C)[C@H]3CC[C@@]21C | 400 nM | 2% | 36 | Activity (Rattus norvegicus [4]): inactive; Activity (Rattus norvegicus [5]): Active
[2H]C([2H])(CCCC)C([2H])([2H])[C@](C)(O)[C@H]1CC[C@H]2[C@@H]3C[C@H](O)[C@H]4C[C@@H](O)CC[C@]4(C)[C@H]3CC[C@@]21C | 300 nM | 100% | 35 | 
C[C@]12CC[C@H](O)C[C@@H]1[C@@H](O)C[C@@H]1[C@@H]2CC[C@@]2(C)[C@H]1CC[C@@H]2[C@@](C)(O)CCCc1ccccc1 | 2500 nM | 1% | 2 | 
